Measured values pooled from the literature.
Compare with care: the assays were run in different laboratories.
Observed: enzyme activity
Action: inhibitor
ABL1: Tyrosine-protein kinase ABL1 (ABL1, Homo sapiens, UniProt P00519)
ABL1 G250E: Tyrosine-protein kinase ABL1 (ABL1, Homo sapiens, UniProt P00519, G250E)
ABL1 E255K: Tyrosine-protein kinase ABL1 (ABL1, Homo sapiens, UniProt P00519, E255K)

SMILES	target	test	conditions	inhibition
COc1cc(-c2cc(-c3ccc(N4CCNCC4)cc3)cnc2N)cc(OC)c1OC	Tyrosine-protein kinase ABL1 (ABL1, Homo sapiens, UniProt P00519, Y253F)	–	0.1 µM	83%
C=CC(=O)Nc1cc(Nc2nccc(Nc3cc(Cl)c(F)cc3C(C)(C)O)n2)c(OC)cc1N1CC[C@@H](N(C)C)C1	ABL1	–	1 µM	6%
O=C(CSc1nc2nccnc2c(=O)n1CCc1ccccc1)Nc1nccs1	ABL1	–	10 µM	4%
COc1cc2ncnc(Nc3ccc(Oc4ccccc4)cc3C)c2cc1OC	ABL1 G250E	–	1 µM	14%
CNC(=O)c1cc2c(Oc3ccc(NC(=O)C4(C(=O)Nc5ccc(F)cc5)CC4)cc3)ccnc2cc1OC	ABL1	radiometric	1 µM	70%
CSc1nc(C)c(-c2ccnc(Nc3ccc(N4CCOCC4)cc3)c2)[nH]1	ABL1	–	10 µM	19.3%
CNc1cccc2cc(C(=O)Nc3ccc(C(=O)O)cc3)c(=O)[nH]c12	Tyrosine-protein kinase ABL1 (ABL1, Homo sapiens, UniProt P00519, Q252H)	–	10 µM	0.4%
CNCc1ccc(-c2cc(-c3nc(-c4ccc(S(=O)(=O)C(C)C)cc4)cnc3N)on2)cc1	ABL1	–	2 µM	34%
CC/C(=N\NC(=O)NCc1cccc(O)c1)c1ccc(O)c(C)c1O	ABL1 E255K	–	0.1 µM	-3.4%
CS(=O)(=O)Nc1cccc(-c2csc(NC(=O)CSc3nc4nccnc4c(=O)n3CCc3ccccc3)n2)c1	ABL1 E255K	–	10 µM	-2%
CCCS(=O)(=O)Nc1ccc(F)c(C(=O)c2c[nH]c3ncc(-c4ccc(Cl)cc4)cc23)c1F	ABL1	–	1 µM	< 20%
COc1cc2ncnc(Nc3ccc(Oc4ccccc4)c(C)c3C)c2cc1OC	ABL1 G250E	–	1 µM	4%
CCOc1cc(-c2nncn2C)ccc1Nc1ncc2cc(C)nc(NCC(C)(C)C)c2n1	ABL1	FRET	1 µM	< 15%
CN(C)C1CCN(CC#Cc2nn(C3CCCC3)c3nc(NCc4ccccc4)ncc23)C1 (centres unmarked)	ABL1	FRET	1 µM	6%
